Assay outcomes deposited in PubChem by Sanford-Burnham Center for Chemical Genomics.
An excerpt weighted towards active compounds, which were near 1.8% of everything screened.
DNMT1 block: human DNMT1 methyltransferase inhibitors, primary screen, biochemical, molecular beacon, fluorescence, HinP1I cleavage, uHTS | DNA (cytosine-5)-methyltransferase 1 (Homo sapiens), P26358 | inhibition (reported as % activation of signal), % at 10 µM | actives 0.83% (n = 360,000) | AID 588458, 2011; in the data active = inhibition above about 50%
SUMO1-SIM PPI: modulators of SUMO1 protein-protein interactions, primary screen, biochemical, uHTS; Small ubiquitin-related modifier 1 (Homo sapiens), P63165; SUMO1 binding to a labelled peptide, TR-FRET, 1 h; inhibition, % at 20 µM; actives 0.33% (n = 360,000); AID 602429, 2012; in the data active = inhibition above about 37%
Target sequence (P63165 whole entry, looked up): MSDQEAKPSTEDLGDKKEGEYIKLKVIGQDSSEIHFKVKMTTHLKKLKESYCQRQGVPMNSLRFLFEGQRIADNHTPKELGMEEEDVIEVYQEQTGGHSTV
STEP block: STEP phosphatase inhibitors, primary screen, biochemical, fluorescence intensity, uHTS; Tyrosine-protein phosphatase non-receptor type 5 (Homo sapiens), P54829; recombinant STEP, OMFP fluorogenic substrate; inhibition, % at 20 µM; actives 0.25% (n = 360,000); AID 588621, 2011;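 active = inhibition at 20 µM, scaled per plate between control wells, above about 37%, limit read from the data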;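 also: 0% = DMSO with enzyme and substrate and 100% = substrate only without enzyme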
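Test system: STEP tyrosine phosphatase / Reagent: OMFP at 25 µM / Doses: 20 µM, 1% DMSO / Read-out: percent inhibition scaled to no-enzyme and uninhibited-enzyme controls, plate-pattern corrected / Detection: FITC-channel fluorescence of OMFP product / Medium: Bis-Tris buffer pH 6.0, 2.5 mM DTT, 0.005% Tween 20 / Schedule: 20 min at room temperature, dark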
HKDC1 inhibitor: HKDC1 hexokinase inhibitors, primary screen, biochemical, fluorescence, uHTS. Q2TB90. recombinant HKDC1, G6PDH/diaphorase resazurin coupled fluorescence. inhibition, % at 20 µM. actives 0.16% (n = 340,000). AID 493160, 2011;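 active = inhibition above about 35% when tested at 20 µM, limit read from the data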;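 also: plate controls were DMSO wells with enzyme for no effect and DMSO wells lacking enzyme for full effect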
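System: Recombinant HKDC1 hexokinase | Amount: HKDC1 at 5 µg/mL | Reagent: Glucose with 1 mM ATP | Doses: Single 20 µM dose | Incubation: Reaction time 90 min, room temperature, protected from light | Signal: Coupled resazurin fluorescence, excitation 525 nm, emission 613 nm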
Scp1 inh: Scp-1 phosphatase inhibitors, primary screen, biochemical, colorimetric, uHTS. actives 0.88% (n = 340,000). Recombinant Scp1, phosphopeptide, malachite green phosphate absorbance. AID 493091, 2011. inhibition, % at 20 µM;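 active = inhibition above about 50% at 20 µM, limit read from the data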;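 also: plate controls were DMSO wells with enzyme for no effect and wells lacking enzyme for full effect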
Target sequence (Q9GZU7 76-261 limits assumed): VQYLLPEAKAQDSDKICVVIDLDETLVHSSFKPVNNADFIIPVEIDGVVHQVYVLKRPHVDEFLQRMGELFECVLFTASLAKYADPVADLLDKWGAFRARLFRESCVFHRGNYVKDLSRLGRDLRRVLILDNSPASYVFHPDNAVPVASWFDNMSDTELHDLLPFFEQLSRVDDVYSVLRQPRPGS
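Test system: SCP-1 catalytic domain; Buffer or medium: Acidic Tris acetate buffer with magnesium and detergent; Also added: Phosphorylated 17-residue peptide substrate; Compound: single 20 µM dose, 1% DMSO; Schedule: enzyme reaction 45 min at room temperature, colour 5 min, stabilisation 30 min; Signal: Phosphate-binding colour reagent, absorbance read at 630 nm.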
LMPTP inh: LMPTP phosphatase inhibitors, primary screen, biochemical, fluorescence intensity, uHTS; recombinant LMPTP-A, OMFP fluorogenic substrate; inhibition, % at 20 µM; actives 0.22% (n = 360,000); Low molecular weight phosphotyrosine protein phosphatase (Homo sapiens), P24666; AID 651560, 2012;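 active = compounds that cut the enzyme signal by at least half of the control window in the single-dose screen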;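 also: plate controls were DMSO wells with enzyme plus substrate for no effect and substrate without enzyme for full effect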
Target sequence (P24666 whole entry, looked up): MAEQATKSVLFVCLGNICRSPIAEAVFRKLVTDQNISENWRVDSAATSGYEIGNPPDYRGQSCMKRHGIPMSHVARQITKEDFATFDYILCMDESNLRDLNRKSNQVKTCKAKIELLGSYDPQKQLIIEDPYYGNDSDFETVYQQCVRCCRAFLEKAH
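Test system: LMPTP-A phosphatase enzyme. Amount: LMPTP-A at 0.625 nM final in the reaction. Reagent: OMFP substrate, 400 µM final. Times: 50 min at room temperature. Signal: endpoint fluorescence intensity from OMFP dephosphorylation. Read-out basis: % inhibition. Benchmarks: no-enzyme and uninhibited controls.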
Starred values were filed as active, the others as inactive; x = no result given.

SMILES	DNMT1 block	SUMO1-SIM PPI	STEP block	HKDC1 inhibitor	Scp1 inh	LMPTP inh
CCOC(=O)C1(C)CCCCCN1C(=O)c1csnn1 (centres undefined)	-4	3	1	x	x	-1
Cc1c(C(=O)NCc2ccc(C(F)(F)F)cc2)sc(=O)n1Cc1ccc(S(=O)(=O)N(C)C)cc1	2	6	-1	x	x	1
COc1ccc2cc3[n+](cc2c1O)CCc1cc2c(cc1-3)OCO2	x	38	x	x	x	64*
Brc1ccc2nc(-c3ccco3)c(CC3CCCCC3)n2c1	69*	23	4	x	x	19
CN1CCN(C(=O)c2ccc3c(=O)n(CCc4ccccc4)c(=S)[nH]c3c2)CC1	1	41*	0	0	-3	-7
O=S(=O)(Nc1ccccc1F)c1cccc(NC(=S)NCCN2CCOCC2)c1	-4	3	92*	-18	-7	5
CC(=NNC(=S)Nc1ccccc1)c1ccccn1	-5	-7	1	x	x	-1
CC(C)S(=O)(=O)c1csc(C(=O)Nc2ccc(F)cc2)c1N	1	3	-2	-3	92*	-2
COc1ccccc1NS(=O)(=O)c1ccc2c(c1)CCN2C(=O)CCC(=O)O	2	9	-2	1	13	0
O=C(CSc1nc2[nH]c(=O)cc(O)c2s1)Nc1cccc(Br)c1	-9	11	3	3	6	1
Fc1c(F)c(C(F)(F)F)c(F)c(F)c1N/N=C\c1cccs1	-7	41*	-2	15	-4	2
Nc1ccc2nc(CCCCCCc3nc4ccc(N)cc4[nH]3)[nH]c2c1	-15	0	3	13	14	68*
O=C(NCCN1CCCC1)c1ccc(Cn2c(=S)[nH]c3cc4c(cc3c2=O)OCO4)cc1	33	5	4	14	0	54*
Cc1[nH]c2ccccc2c1CC#N	-3	5	-2	-2	2	-2
CCOC(=O)c1sc2nc(OCCN3CCOCC3)cc(C)c2c1N	x	10	x	x	x	57*
O=C(COC(=O)c1ccc(Cl)c(S(=O)(=O)N2CCOCC2)c1)Nc1ccc2[nH]c(=O)[nH]c2c1	-2	84*	-2	-2	3	-1
O=C(Nc1ccc(O)cc1C(=O)O)c1ccc2c(c1)C(=O)N(Cc1ccco1)C2=O	12	17	3	17	46	1
CN1OC[C@@H]2CN(Cc3ccc4c(c3)OCO4)[C@H](c3ccc(N4CCCCC4)cc3)C[C@@H]21	-18	3	1	x	x	1
COc1ccc(Cn2c(=O)[nH]c3cc(C(=O)N4CCN(c5ccc(C(C)=O)cc5)CC4)ccc3c2=O)cc1	-2	57*	0	-2	-4	1
O=C(Nc1cccc(-c2nc3ccccc3s2)c1)c1cccs1	-13	0	-2	-7	-7	4
O=C(Nc1ccc2oc(-c3cccnc3)nc2c1)c1ccc(Br)o1	-11	38*	4	10	37	-3
CCCCNC(=O)COC(=O)c1c2c(nc3ccccc13)/C(=C/c1cccs1)CC2	-23	-9	5	7	6	4
O=C(Nc1ccc2oc(-c3cccnc3)nc2c1)c1ccco1	-2	13	-3	-2	16	11
COC(=O)c1sccc1NC(=O)c1cc(-c2ccc(C)cc2)nc2ccccc12	8	0	-1	0	0	1
O=C(C=P(c1ccccc1)(c1ccccc1)c1ccccc1)c1ccccc1-c1ccccc1C(=O)C=P(c1ccccc1)(c1ccccc1)c1ccccc1	8	-39	7	21	36	59*
SMILES	DNMT1 block	SUMO1-SIM PPI	STEP block	HKDC1 inhibitor	Scp1 inh	LMPTP inh
NC(=S)n1[nH]c(-c2ccc([N+](=O)[O-])cc2)c(N=Nc2cccc([N+](=O)[O-])c2)c1=O	-2	88*	22	-5	74*	58*
CC(C)c1ccc(CN(C)C(=O)c2ccc(S(=O)(=O)NCc3ccco3)cc2)cc1	-1	3	1	-1	-6	1
COc1ccc(S(=O)(=O)N2CCC(C(=O)N[C@@H](C)C(=O)NCc3ccco3)CC2)cc1	2	13	2	x	x	-1
O=C1C(=Cc2cn(-c3ccccc3)nc2-c2ccc(OCc3ccccc3F)cc2)SC(=S)N1CCS(=O)(=O)O	37	88*	7	x	x	89*
Cc1cccc(C)c1Nc1nnc(SCC(=O)NC(=O)c2cccn2C)s1	-15	2	-3	8	-3	-1
CC(=O)c1ccc(NC(=O)c2cn(-c3ccccc3)nc2-c2ccncc2)cc1	-4	-3	1	-11	-12	-1
CCn1c(SCc2nc3sc(C(=O)O)c(C)c3c(=O)[nH]2)nc2ccccc21	44	41*	16	2	65*	2
CCn1cc(C(=O)O)c(=O)c2cc(F)c(N3CCN(C(=S)NC(=O)c4ccccc4Cl)CC3)cc21	0	27	6	-6	-11	63*
CCn1c(SCC(=O)Nc2cccc(NC(C)=O)c2)nnc1-c1ccco1	0	-4	2	1	0	-1
CN(C)c1ccc(C=c2c3cc([N+](=O)[O-])ccc3n3c2cc(-c2ccccc2)[n+]3C)cc1	36	59*	9	20	4	68*
O=c1nc2s/c(=C\c3ccco3)c(=O)n2nc1Cc1ccc(F)cc1	3	1	-1	12	77*	0
CCOC(=O)C1CCCN(C(=O)c2ccc(F)c(Cl)c2)CC1 (centres undefined)	2	-2	-2	x	x	-1
C[C@@H]1CC=C[C@@H]2[C@H]1C(=O)N(Cc1ccccc1)[C@H]2c1cccc(Br)c1	4	1	3	12	1	3
CCN1C(=NCCc2ccccn2)N[C@@H](c2cccc(C(F)(F)F)c2)C(C(=O)OC)=C1C	4	5	1	-6	13	-1
Cc1c(/C=N/Nc2ccc([N+](=O)[O-])cn2)c2ccccc2n1Cc1ccccc1	51*	-15	4	-3	-11	8
